Data on 14 compounds can be found in ChEMBL document CHEMBL3102721, “Napyradiomycin derivatives, produced by a marine-derived actinomycete, illustrate cytotoxicity by induction of apoptosis” (J Nat Prod, 2014).

Calls of active or inactive are those of the source. The calls are words filed in the database; no cut-off is given here.

The IC50 is the concentration that gives 50% inhibition.

In experiment [1] the test system is HCT-116. The experiment in a line: Antiproliferative activity against human HCT116 cells assessed as cell viability after 72 hrs by MTS assay. Type of experiment: functional, cell-based. The conditions noted are these: HCT-116, 72 h. The gist of the method: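 HCT-116 cells plated, left overnight at 37 °C in 5% CO2/air, then given compound from 10 mg/mL DMSO stock at 100 μM top concentration with serial dilution. After 72 h, MTS/PMS added for 3 h and formazan read at 490 nm. IC50 with 95% CI calculated from viability. Etoposide positive control, DMSO negative control.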
A general note: Formazan colour is commonly taken as a measure of viable cells.

In experiment [2] the test system is HCT-116. The experiment in a line: Induction of apoptosis in human HCT116 cells after 24 hrs by Yo-Pro-1/PI staining-based FACS flow cytometric analysis. Type of experiment: functional, cell-based. The gist of the method: (§1)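 HCT116 cells were grown in McCoy's medium with 10% FBS at 37 °C, 5% CO2, to 50% confluence, then treated for 24 h. They were trypsinized, washed in cold PBS and brought to ~1×10^6 cells/mL. Staining was 30 min on ice with 0.1 μM Yo-Pro-1 (apoptotic) and 3 μg/mL PI (necrotic), final concentrations. Flow cytometry used 488 nm excitation. Gates were set with DMSO and 10 μM camptothecin (24 h) controls, excluding debris.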
For orientation: A flow cytometer gives signals particle by particle.

In experiment [3] the test system is HCT-116. The experiment in a line: Induction of apoptosis in human HCT116 cells at 4 uM after 24 hrs by Yo-Pro-1/PI staining-based FACS flow cytometric analysis. It counts as functional, cell-based. Put shortly: as §1
The subject of experiment [4] is HCT-116. Put plainly: Induction of apoptosis in human HCT116 cells at 1 to 16 uM after 24 hrs by Yo-Pro-1/PI staining-based FACS flow cytometric analysis. It counts as functional, cell-based. Put shortly: as §1
Experiment [5] concerns HCT-116. Put plainly: Induction of cell death in human HCT116 cells at 1 to 16 uM after 24 hrs by Yo-Pro-1/PI staining-based FACS flow cytometric analysis. Type of experiment: functional. Put shortly: as §1
For experiment [6], the system named is HCT-116. Put plainly: Induction of cell death in human HCT116 cells at 32 uM after 24 hrs by Yo-Pro-1/PI staining-based FACS flow cytometric analysis. Type of experiment: functional. Put shortly:
as §1

As for `Cc1c(O)cc2c(c1O)C(=O)[C@H]1C[C@@H](Br)C(C)(C)O[C@@]1(C[C@H]1C(C)(C)[C@@H](Br)CC[C@]1(C)O)C2=O`, the IC50 in experiment [1] stood at 49 µM.

As to `C=C1CC[C@H](Cl)C(C)(C)[C@@H]1C[C@@]12OC(C)(C)[C@H](Cl)C[C@]1(Cl)C(=O)c1c(O)cc(O)cc1C2=O`, the IC50 in experiment [1] worked out at 2 µM.

Turning to `CC1(C)O[C@@]2(C[C@H]3C(C)(C)[C@@H](Cl)CC[C@]3(C)O)C(=O)c3cc(O)cc(O)c3C(=O)[C@@]2(Cl)C[C@H]1Cl`, in experiment [1], the IC50 stood at 10 µM.

Turning to `Cc1c(O)cc2c(c1O)C(=O)C1=C[C@@H](Cl)C(C)(C)O[C@@]1(C[C@H]1C(C)(C)[C@@H](Cl)CC[C@]1(C)O)C2=O`, in experiment [1], the IC50 was over 100 µM.

As for `Cc1c(O)cc2c(c1O)C(=O)[C@@]1(Cl)C[C@@H](Cl)C(C)(C)O[C@@]1(C[C@H]1C(C)(C)[C@H]3CC[C@]1(C)O3)C2=O`, the Activity entry in experiment [2] was “Dose-dependent effect”. The outcome in experiment [3] was Active. Further, the IC50 in experiment [1] was 17 µM.

On to `COc1cc([C@@H]2c3cc4c(cc3[C@@H](O[C@@H]3O[C@@H]5CO[C@@H](C)O[C@H]5[C@H](O)[C@H]3O)[C@H]3COC(=O)[C@H]23)OCO4)cc(OC)c1O` [ETOPOSIDE], for which the IC50 in experiment [1] came out at 1 µM.

With `Cc1c(O)cc2c(c1O)C(=O)[C@@]1(Cl)C[C@@H](Br)C(C)(C)O[C@@]1(C[C@H]1C(C)(C)[C@H]3CC[C@]1(C)O3)C2=O`, in experiment [1], the IC50 was over 100 µM.

Turning to `Cc1c(O)cc2c(c1O)C(=O)C1C[C@@H](Cl)C(C)(C)O[C@@]1(C[C@H]1C(C)(C)[C@@H](Cl)CC[C@]1(C)O)C2=O` (stereo partly drawn), in experiment [1], the IC50 is over 100 µM.

With `CC1=C(O)C2=C(C(=O)[C@]3(C[C@H]4C(C)(C)[C@@H](Cl)CC[C@]4(C)O)OC(C)(C)[C@H](Cl)C[C@]3(Cl)C2=O)C(=[N+]=[N-])C1=O`, the IC50 in experiment [1] is under 1 µM.

In the case of `C=C1CC[C@H](Br)C(C)(C)[C@@H]1C[C@@]12OC(C)(C)[C@H](Cl)C[C@]1(Cl)C(=O)c1c(O)cc(O)cc1C2=O`, the IC50 in experiment [1] came to 3 µM.

Regarding `Cc1c(O)cc2c(c1O)C(=O)[C@@]1(Cl)C[C@@H](Cl)C(C)(C)O[C@@]1(C[C@H]1C(C)(C)[C@@H](Cl)CC[C@]1(C)O)C2=O`, the Activity entry in experiment [2] is “Dose-dependent effect”. In addition, the outcome in experiment [4] and in experiment [5] was Active. For the same compound, the half-inhibitory concentration (IC50) in experiment [1] worked out at 15 µM.

In the case of `C=C1CC[C@H](Cl)C(C)(C)[C@@H]1C[C@@]12OC(C)(C)[C@H](Cl)C[C@]1(Cl)C(=O)c1c(cc(O)c(C)c1O)C2=O`, in experiment [2], the Activity entry was “Dose-dependent effect”. Also, the result in experiment [3] was Active. Further, in experiment [1], the 50% inhibitory concentration (IC50) turned out to be 3 µM.

For `C=C1CC[C@H](Cl)C(C)(C)[C@@H]1C[C@@]12OC(C)(C)[C@H](Cl)C[C@]1(Cl)C(=O)C1=C(C2=O)C(=[N+]=[N-])C(=O)C(C)=C1O`, the Activity entry in experiment [2] is “Dose-dependent effect”. The result in experiment [6] was Active. Moreover, the IC50 in experiment [1] was under 1 µM.

Regarding `CC(C)=CCC/C(C)=C/C[C@@]12OC(C)(C)[C@H](Br)C[C@]1(Cl)C(=O)c1c(cc(O)c(C)c1O)C2=O`, the IC50 in experiment [1] was found to be 6 µM.
